Data as given in ChEMBL document CHEMBL1126875, “Synthesis and LTB4 receptor antagonist activities of the naturally occurring LTB4 receptor antagonist Leucettamine A and related analogues” (J Med Chem, 1993).

Key:
[1] = molecular target: T1, Leukotriene B4 receptor 1 (Homo sapiens, UniProt Q15722); experiment: Binding affinity against Leukotriene B4 receptor on intact differentiated U-937 cells in competitive binding assay with [3H]LTB4; assay type: cell-based
Outline: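 Differentiated U-937 cells (1.3% DMSO, 3–4 days), washed; 10⁶ intact cells incubated in HBSS with 0.1% ovalbumin and 0.2 nM [³H]LTB₄, 20 min at 0 °C. Nonspecific binding defined with 1 μM unlabeled LTB₄. Filtration then scintillation counting. IC₅₀ converted to Ki by Cheng–Prusoff.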

U-937 [2] = experiment: Inhibition of [3H]LTB4 binding in whole cells; settings: Homo sapiens
U-937 [3] = experiment: Inhibition of [3H]LTB4 binding in whole cells (U-937); settings: Homo sapiens
[4] = molecular target: T1, Leukotriene B4 receptor 1; experiment: Binding affinity against Leukotriene B4 receptor on U-937 cell membrane preparations in competitive binding assay with [3H]LTB4

T1 sequence (Q15722 whole entry): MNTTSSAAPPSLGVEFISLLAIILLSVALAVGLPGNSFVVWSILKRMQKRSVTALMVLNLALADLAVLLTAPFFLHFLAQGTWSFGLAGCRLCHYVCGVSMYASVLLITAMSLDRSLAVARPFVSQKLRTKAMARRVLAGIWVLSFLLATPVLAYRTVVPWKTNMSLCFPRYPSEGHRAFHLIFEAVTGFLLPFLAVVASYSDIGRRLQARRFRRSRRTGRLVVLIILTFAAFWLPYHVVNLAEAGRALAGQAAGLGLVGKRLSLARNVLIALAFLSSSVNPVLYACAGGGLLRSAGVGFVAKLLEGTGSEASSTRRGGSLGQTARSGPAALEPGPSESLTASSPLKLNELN

SMILES | Ki [1] | IC50 (U-937 [2]) | IC50 (U-937 [3]) | Ki [4]
Cn1c(N)nc(Cc2ccccc2)c1Cc1ccccc1 | 19 µM | 30 µM |  | 
Cn1c(N)nc(Cc2ccc(CCCCO)cc2)c1Cc1ccccc1 | 2.4 µM | 3.8 µM |  | 
Cn1cc(Cc2ccccc2)nc1N |  | > 100 µM |  | 
CCCCCCn1c(N)nc(Cc2ccccc2)c1Cc1ccccc1 |  |  | > 100 µM | 
COc1cccc(Cc2nc(N)n(C)c2Cc2ccccc2)c1 | 27 µM | 40 µM |  | 
Nc1nc(Cc2ccccc2)c(Cc2ccccc2)[nH]1 | 9 µM | 13 µM |  | 
Cc1[nH]c(N)nc1Cc1ccccc1 |  | > 100 µM |  | 
COc1ccc(/C=C/CCCCOc2ccc(C(=O)c3cccc(C(=O)O)c3)cc2CCC(=O)O)cc1 |  |  |  | 360 nM
Cn1c(N)nc(Cc2ccc3c(c2)OCO3)c1Cc1ccc2c(c1)OCO2 [LEUCETTAMINE A] | 3.5 µM | 5.2 µM |  | 
